Source: PubChem (several laboratories)
14-3-3 Bad inh: disrupts binding of bovine 14-3-3 zeta to phospho-Bad peptide. inhibition, % at 21.7 µM. TR-FRET 14-3-3zeta/Dy647-pBad peptide displacement, 1 h. actives 0.71% (n = 220,000). P63103;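 active means inhibition above about 70%, limit read from the data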;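 further: 0% = full 14-3-3 plus peptide FRET controls and 100% = background without 14-3-3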
TbHK1 inh: blocks Trypanosoma brucei hexokinase 1 activity; recombinant TbHK1, G6PDH-coupled NADH A340; inhibition, % at 10 µM; actives 0.11% (n = 220,000);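 active means inhibition of 50% or more in the single-dose primary screen; inactive means inhibition below 50%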
Mdm2 ligase inh: inhibitors of human Mdm2 E3 ubiquitin ligase | Q00987 | cell-based MDM2 ubiquitination luciferase reporter, 2 h; 0 = plate control, 100 = twice control, blank-subtracted | signal enhancement, % at 5 µM | actives 0.11% (n = 210,000) | AID 1230;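 active means signal enhancement of 30% or more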;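 further: luminescence tracks abundance of the self-degrading MDM2-luciferase fusion protein; higher signal means inhibition of MDM2 E3 ligase activity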
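Buffer or medium: Cells held in DMEM | Assay system: Stable mammalian line carrying autodegrading MDM2–luciferase fusion reporter | Quantity: 2000 cells/well | Times: 4 h settle plus 2 h compound, 37 °C | Doses: One concentration, 5 µM, with 0.2% DMSO | Technique: Luminescence with SteadyLite reagent, 15 min at room temperature | Benchmarks: Plate controls and plate blanks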
Wee1 degr inh: human Wee1 degradation inhibition, primary screen | AID 1321 | HeLa Luc-Wee1K328M stability, luciferase luminescence; 100% = proteasome inhibitor MG132 effect | actives 1.2% (n = 220,000) | reporter increase, % at 5 µM | P30291;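 active means activation above the mean of all tested compounds plus 3 SD, set per screening run, cut at about 8.8% in these data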;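 further: cells exposed to compound for 20 h before luminescence read; 0% = DMSO alone and 100% = MG132 at 30 µM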
Hck-Nef inh: inhibitors of human Hck kinase activated by Nef; P08631; Recombinant Hck-YEEI plus Nef, Z-Lyte FRET kinase assay; inhibition, % at 20 µM; actives 0.68% (n = 220,000); AID 463187;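 active means Hck-Nef kinase inhibition above about 50%, limit read from the data; inactive means inhibition below that limit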;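 further: 0% = DMSO with Hck plus Nef and 100% = Hck alone without Nef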
Target sequence (P08631 whole entry, looked up): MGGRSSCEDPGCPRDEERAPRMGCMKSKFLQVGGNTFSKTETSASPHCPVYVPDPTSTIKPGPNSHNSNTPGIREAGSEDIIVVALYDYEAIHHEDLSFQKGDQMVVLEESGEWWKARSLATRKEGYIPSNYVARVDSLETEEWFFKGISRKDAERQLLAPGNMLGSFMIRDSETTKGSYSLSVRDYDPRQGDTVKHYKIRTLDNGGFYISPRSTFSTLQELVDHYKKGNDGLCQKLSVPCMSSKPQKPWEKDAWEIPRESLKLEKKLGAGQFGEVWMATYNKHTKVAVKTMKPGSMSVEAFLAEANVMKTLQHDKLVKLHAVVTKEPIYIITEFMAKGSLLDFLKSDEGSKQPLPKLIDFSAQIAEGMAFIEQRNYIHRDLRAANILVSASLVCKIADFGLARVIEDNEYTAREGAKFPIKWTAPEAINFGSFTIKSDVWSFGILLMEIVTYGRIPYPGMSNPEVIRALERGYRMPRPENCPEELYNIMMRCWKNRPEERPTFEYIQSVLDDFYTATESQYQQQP
The depositor's hits bear a star; nt = no result shown; ! = not confirmed by another sample; [ ] = remark or other dose. An excerpt weighted towards active compounds, which were near 2.7% of everything screened.

SMILES	14-3-3 Bad inh	TbHK1 inh	Mdm2 ligase inh	Wee1 degr inh	Hck-Nef inh
COc1ccc(N/N=C(\C#N)C(N)=O)cc1	-11	-25	-4	3	3
Cn1c(-c2ccc(F)cc2)cnc1NCc1ccc(F)cc1	80*	13	nt	2	-1
Cc1noc(C(F)(F)F)c1C(=O)NNC(=O)c1ccccc1	-14	-14	-12	1	2
Cc1ccc(-n2c(=O)c(C#N)cc3c(=O)n4ccccc4nc32)cc1	1	-12	-6	2	94*
CSc1nc(SCC(=O)O)c2sc3nc(-c4ccccc4)c4c(c3c2n1)CCC4	87*	4	-18	3	-52
N[C@@H](Cc1ccc(O)cc1)c1nnc([C@H](CC(=O)O)NC(=O)C2CCNCC2)o1	-7	-9	nt	0	-15
Cc1ccc(NC(=O)COC(=O)CNC(=O)c2ccco2)cc1	-3	-1	-5	-2	-5
CCCN1Cc2cccc(C(=O)Nc3ccc(C)cc3)c2C1=O	-9	-4	-11	0	-1
CCOC(=O)c1ccc(NS(=O)(=O)c2cnc[nH]2)cc1	11	-4	-13	11*	-3
CC(C)NCCOCCSc1ccc(Cl)cc1	83*	-3	1	-1	-1
Cc1cc(/C=C(\C#N)c2nnc(N3CCOCC3)n2-c2ccccc2)c(C)n1-c1ccccc1	-13	-45	nt	10*	4
COC(=O)CCS(=O)(=O)c1nc(-c2ccccc2)cc(C(F)(F)F)n1	4	1	5	2	-21
COc1ccc(C(N)CCc2ccc(C)o2)cc1 (stereo not given)	88*[fluorescence artefact?]	-1	nt	2	2
COc1ccc(/C(N)=N/OC(=O)c2cccs2)cc1	3	-9	-20	10.0*	8
CCCc1nc2ccccc2c(C(=O)O)c1CC	19	1	-10	-4	1
O=C(CSc1n[nH]c(=O)[nH]c1=O)c1ccc([N+](=O)[O-])cc1	2	-9	-11	12*	4
COc1cc(OC)c(C2=NOC(C(=O)NCc3ccc4c(c3)OCO4)C2)cc1Cl (stereo not given)	-1	-4	19	1	3
CCCn1nc(C(=O)NCCc2ccc(S(N)(=O)=O)cc2)c2ccccc2c1=O	1	-1	-6	-4	-2
COc1ccc(OC)c(Nc2ncnc3sc(-c4ccccc4)cc23)c1	80*[fluorescence artefact?]	-4	-7	5	3
CCN(C(=O)COC(=O)c1cc(-c2ccccc2)nc2ccc(Br)cc12)C1CCS(=O)(=O)C1 (stereo not given)	-12	1	-8	9.2*	-17
O=C1COc2ccccc2CN1	5	6	7	2	0
O=C(CSc1ccccc1)Nc1ccc(-c2nc3ccccc3[nH]2)cc1	3	-6	-5	2	2
Oc1ccc2oc3c(c2c1C=NCc1ccncc1)CCCC3	0	-13	1	25*	4
Cc1ccc(Cn2c(S(=O)(=O)O)nc3ccccc32)cc1	81*	9	-2	0	-5
COc1ccc2[nH]c(C(=O)O)c(CCNC(C)=O)c2c1	0	6	40*	-1	7
SMILES	14-3-3 Bad inh	TbHK1 inh	Mdm2 ligase inh	Wee1 degr inh	Hck-Nef inh
NC(=S)NNC(=O)Nc1ccc(Cl)c(Cl)c1	-26	33	-9	4	4
Oc1ccc2oc3c(c2c1/C=N/n1cnnc1)CCCC3	-9	-20	-14	-2	2
Cc1ccc(/C=C\c2nccc3c2[nH]c2ccccc23)cc1	3	-9	-18	2	59*
CCN(CC)CC(=O)Nc1cc(N(C)C)nc2ccccc12	58	-7	-14	-3	12
O=[N+]([O-])c1ccc2[nH]nc(-c3ccccc3)c2c1	-4	-13	0	8.9*	-2
CN(/N=C/c1ccncc1)c1cnc2ccccc2n1	2	-33	-21	10.0*	30
O=C(NCc1ccc2c(c1)OCO2)C1CC(c2ccc(Cl)cc2)=NO1 (stereo not given)	-6	2	-1	8.8*	2
CCN(CC)C(=O)c1cc(C(C)(C)C)c(O)c(C(C)(C)C)c1	-6	6	-1	-3	3
